Experimental data taken from ChEMBL document CHEMBL1671683, “Activity of linezolid in an in vitro pharmacokinetic-pharmacodynamic model using different dosages and Staphylococcus aureus and Enterococcus faecalis strains with and without a hypermutator phenotype” (Antimicrob Agents Chemother, 2010).

Tests used:
[1] = test system: Staphylococcus aureus; experiment: Bactericidal activity against 12 hrs peripheral compartment culture samples of Staphylococcus aureus RN4220 MutS2 in two-compartment pharmacokinetic/pharmacodynamic model assessed as effect on bacterial count at 600 mg, bid administered as 0.5 hr infusion; format: functional
Procedure, shortened: (§1)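 An 18-h culture concentrated 50-fold was injected into the peripheral compartment 3 h pre-sampling (~10^8 CFU/ml E. faecalis, 10^9 S. aureus). Counts came from dilution plating (detection limit 2–3 log10 CFU/ml), expressed as Δlog CFU/ml from treatment start. Run in duplicate.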

[2] = test system: Enterococcus faecalis; experiment: Bactericidal activity against 12 hrs peripheral compartment culture samples of Enterococcus faecalis ATCC 29212 in two-compartment pharmacokinetic/pharmacodynamic model assessed as effect on bacterial count at 200 mg, bid administered as 0.5 hr infusion; format: functional
Procedure, shortened: (§2)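 Two-compartment hollow-fibre model in cation-adjusted, protein-free MH broth, 37°C. Linezolid given as simulated 0.5-h infusion twice daily. Inoculum grown 18 h, concentrated 50-fold and placed in the peripheral compartment 3 h before t0. Peripheral samples at set times counted by dilution plating. First 10-fold dilution not plated, limiting detection to 2–3 log10 CFU/ml. Δlog CFU/ml taken from t0 count. Duplicates.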

[3] = test system: Enterococcus faecalis; experiment: Bactericidal activity against 14 hrs peripheral compartment culture samples of Enterococcus faecalis ATCC 29212 in two-compartment pharmacokinetic/pharmacodynamic model assessed as effect on bacterial count at 200 mg, bid administered as 0.5 hr infusion; format: functional; procedure, shortened: as §1
[4] = test system: Enterococcus faecalis; experiment: Bactericidal activity against 24 hrs peripheral compartment culture samples of Enterococcus faecalis ATCC 29212 in two-compartment pharmacokinetic/pharmacodynamic model assessed as effect on bacterial count at 200 mg, bid administered as 0.5 hr infusion; format: functional; procedure, shortened: as §1
[5] = test system: Enterococcus faecalis; experiment: Bactericidal activity against 48 hrs peripheral compartment culture samples of Enterococcus faecalis ATCC 29212 in two-compartment pharmacokinetic/pharmacodynamic model assessed as effect on bacterial count at 200 mg, bid administered as 0.5 hr infusion; format: functional; procedure, shortened: as §1
[6] = test system: Enterococcus faecalis; experiment: Bactericidal activity against 12.5 hrs peripheral compartment culture samples of Enterococcus faecalis Ef1497 in two-compartment pharmacokinetic/pharmacodynamic model assessed as effect on bacterial count at 600 mg, bid administered as 0.5 hr infusion; format: functional; procedure, shortened: as §1
[7] = test system: Enterococcus faecalis; experiment: Bactericidal activity against 13 hrs peripheral compartment culture samples of Enterococcus faecalis Ef1497 in two-compartment pharmacokinetic/pharmacodynamic model assessed as effect on bacterial count at 600 mg, bid administered as 0.5 hr infusion; format: functional; procedure, shortened: as §1
[8] = test system: Enterococcus faecalis; experiment: Bactericidal activity against 14 hrs peripheral compartment culture samples of Enterococcus faecalis Ef1497 in two-compartment pharmacokinetic/pharmacodynamic model assessed as effect on bacterial count at 600 mg, bid administered as 0.5 hr infusion; format: functional; procedure, shortened: as §1
[9] = test system: Enterococcus faecalis; experiment: Bactericidal activity against 24 hrs peripheral compartment culture samples of Enterococcus faecalis Ef1497 in two-compartment pharmacokinetic/pharmacodynamic model assessed as effect on bacterial count at 600 mg, bid administered as 0.5 hr infusion; format: functional; procedure, shortened: as §1
[10] = test system: Enterococcus faecalis; experiment: Bactericidal activity against 1 hr peripheral compartment culture samples of Enterococcus faecalis Ef1497 MutM3 in two-compartment pharmacokinetic/pharmacodynamic model assessed as effect on bacterial count at 600 mg, bid administered as 0.5 hr infusion; format: functional; procedure, shortened: as §2
[11] = test system: Enterococcus faecalis; experiment: Bactericidal activity against 14 hrs peripheral compartment culture samples of Enterococcus faecalis Ef1497 MutM3 in two-compartment pharmacokinetic/pharmacodynamic model assessed as effect on bacterial count at 600 mg, bid administered as 0.5 hr infusion; format: functional; procedure, shortened: as §1
[12] = Tmax in two-compartment pharmacokinetic/pharmacodynamic model at 200 mg, bid administered as 0.5 hrs infusion; format: ADME, organism-based; conditions: iv
Procedure, shortened: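 Two-compartment in vitro hollow-fibre model in cation-adjusted, protein-free Mueller-Hinton broth at 37°C. Human total-plasma linezolid profile simulated as 0.5-h infusion every 12 h for 48 h, computer-controlled syringe pump into central compartment. […] Peripheral samples assayed by validated HPLC-UV (quantification limit 0.39 μg/ml). Tmax read directly from concentration-time profiles. Run in duplicate.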

[13] = Residual concentration at the end of the administration interval in two-compartment pharmacokinetic/pharmacodynamic model at 600 mg, bid administered as 0.5 hrs infusion; format: ADME; conditions: iv, read-out: Drug uptake
[14] = Apparent volume of distribution in two-compartment pharmacokinetic/pharmacodynamic model at 800 mg, bid administered as 0.5 hrs infusion; format: ADME, organism-based; conditions: iv
[15] = Volume of distribution at steady state in two-compartment pharmacokinetic/pharmacodynamic model at 400 mg, bid administered as 0.5 hrs infusion; format: ADME, organism-based; conditions: iv, read-out: Vdss
[16] = Elimination half-life in healthy human at 600 mg, iv, bid administered as 0.5 hr infusion; format: ADME, organism-based; conditions: in vivo, read-out: beta t1/2 (converted)
[17] = test system: Staphylococcus aureus; experiment: Bactericidal activity against 13 hrs peripheral compartment culture samples of Staphylococcus aureus RN4220 in two-compartment pharmacokinetic/pharmacodynamic model assessed as effect on bacterial count at 600 mg, bid administered as 0.5 hr infusion; format: functional; procedure, shortened: as §1
[18] = test system: Staphylococcus aureus; experiment: Bactericidal activity against 24 hrs peripheral compartment culture samples of Staphylococcus aureus RN4220 in two-compartment pharmacokinetic/pharmacodynamic model assessed as effect on bacterial count at 600 mg, bid administered as 0.5 hr infusion; format: functional; procedure, shortened: as §1
[19] = test system: Staphylococcus aureus; experiment: Bactericidal activity against 48 hrs peripheral compartment culture samples of Staphylococcus aureus RN4220 in two-compartment pharmacokinetic/pharmacodynamic model assessed as effect on bacterial count at 600 mg, bid administered as 0.5 hr infusion; format: functional
Procedure, shortened: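 An 18-h culture was concentrated 50-fold by centrifugation and injected into the peripheral compartment 3 h before first sampling, giving about 10^9 CFU/ml exponential growth. Linezolid was simulated as a 0.5-h infusion every 12 h. Samples taken from 0 to 48 h were counted by dilution plating on MH agar; the first 10-fold dilution was not plated (detection limit 2–3 log10 CFU/ml). Effect was expressed as Δlog CFU/ml from treatment start. Run in duplicate.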

[20] = test system: Enterococcus faecalis; experiment: ABBC (0 to 24 hrs) in Enterococcus faecalis Ef1497 in two-compartment pharmacokinetic/pharmacodynamic model at 600 mg, bid administered as 0.5 hr infusion for 2 days; format: functional
Procedure, shortened: (§3)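 Hollow-fibre two-compartment model in cation-adjusted, protein-free MH broth at 37°C. Human total-plasma linezolid profile simulated as 0.5-h infusion every 12 h for 48 h. Concentrated 18-h culture injected into the peripheral compartment 3 h before first sample, giving about 10^8 (E. faecalis) or 10^9 (S. aureus) CFU/ml. Viable counts by dilution plating over 0–24 h. Area indices calculated versus growth control curve. Duplicate runs.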

[21] = test system: Enterococcus faecalis; experiment: ABBC (0 to 24 hrs) in Enterococcus faecalis Ef1497 MutM3 in two-compartment pharmacokinetic/pharmacodynamic model at 600 mg, bid administered as 0.5 hr infusion for 2 days; format: functional; procedure, shortened: as §3
[22] = Cmax in two-compartment pharmacokinetic/pharmacodynamic model at 200 mg, bid administered as 0.5 hr infusion over 24 hrs; format: ADME, organism-based; parameters: dose 200 mg; conditions: iv
[23] = in vivo; conditions: iv, 600 mg
[24] = in vitro; conditions: two-compartment pharmacokinetic/pharmacodynamic model, iv, 800 mg
[25] = Apparent volume of distribution in two-compartment pharmacokinetic/pharmacodynamic model bid administered as 0.5 hr infusion over 24 hrs; conditions: in vivo, iv

With `CC(=O)NC[C@H]1CN(c2ccc(N3CCOCC3)c(F)c2)C(=O)O1` [LINEZOLID] as the molecule, how does the log10CFU/ml [1] read?
Its log10CFU/ml is 0.21.

And the log10CFU/ml [2]?
Its log10CFU/ml is 0.14.

What about the log10CFU/ml [3] of the same molecule?
The log10CFU/ml was 0.55.

What about the log10CFU/ml [4] of the same molecule?
The log10CFU/ml was 0.83.

What about the log10CFU/ml [5] of the same molecule?
Its log10CFU/ml is 1.23.

What about the log10CFU/ml [6] of the same molecule?
Its log10CFU/ml is -0.14.

What about the log10CFU/ml [7] of the same molecule?
Its log10CFU/ml is 0.09.

What about the log10CFU/ml [8] of the same molecule?
The log10CFU/ml was 0.13.

And the log10CFU/ml [9]?
Its log10CFU/ml is 0.35.

And the log10CFU/ml [10]?
The log10CFU/ml was -0.01.

And the log10CFU/ml [11]?
The log10CFU/ml was 0.28.

What about the Tmax [12] of the same molecule?
The Tmax was 0.5 h.

And the concentration at 0.5 h [13]?
Its concentration at 0.5 h is 1170 ng/mL.

What about the Vd [14] of the same molecule?
Its Vd is 124 L.

And the Vd [15]?
Its Vd is 112 L.

What about the half-life [16] of the same molecule?
The half-life was 5.1 h.

What about the log10CFU/ml [17] of the same molecule?
Its log10CFU/ml is -0.22.

And the log10CFU/ml [18]?
Its log10CFU/ml is -0.17.

What about the log10CFU/ml [19] of the same molecule?
The log10CFU/ml was 0.32.

What about the ABBC [20] of the same molecule?
Its ABBC is -1.49 log10CFU/ml.hr.

And the ABBC [21]?
Its ABBC is -2.66 log10CFU/ml.hr.

What about the Cmax [22] of the same molecule?
Its Cmax is 4790 ng/mL.

And the half-life [23]?
The half-life was 6.18 h.

And the half-life at 0.5 h [24]?
The half-life at 0.5 h was 5.01 h.

What about the Vd [25] of the same molecule?
The Vd was 115 L.
